Assay outcomes: PubChem BioAssay, several laboratories
This is a sample that favours compounds with a hit; in the whole collection about 0.91% have one here.
p97 ATPase inh: inhibitors of human p97 ATPase, primary screen, biochemical; Transitional endoplasmic reticulum ATPase (Homo sapiens), P55072; recombinant p97 ATPase, Kinase-Glo ATP luminescence, 3 h; inhibition, % at 8 µM; 220,000 tested, 0.42% active; AID 1481, 2009; in the data active means inhibition above about 15%;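 further: 0% = DMSO vehicle and 100% = wells lacking enzyme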
G6PDH counter: L. mesenteroides G6PDH inhibitors, counter-screen for G6PDH-coupled screening assays, biochemical, Leuconostoc mesenteroides enzyme. glucose-6-phosphate dehydrogenase [Leuconostoc mesenteroides]. Purified L. mesenteroides G6PDH, diaphorase/resazurin coupled fluorescence, 45 min. inhibition, % at 5 µM. 200,000 tested, 0.12% active; in the data active means inhibition above about 50%
PMI activator: activators of human PMI, primary screen, biochemical, fluorescence intensity, near-Km mannose 6-phosphate; activation factor at 20 µM; purified human PMI, coupled resazurin fluorescence, 20 min; stronger effect = higher value; 1 = vehicle control, 0 substrate-free wells; AID 1214, 2008; 190,000 tested, 0.005% active; Mannose-6-phosphate isomerase (Homo sapiens), P34949;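 active means activation factor of 2 or more at 20 µM, relative to plate controls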
Target sequence (P34949 whole entry, looked up): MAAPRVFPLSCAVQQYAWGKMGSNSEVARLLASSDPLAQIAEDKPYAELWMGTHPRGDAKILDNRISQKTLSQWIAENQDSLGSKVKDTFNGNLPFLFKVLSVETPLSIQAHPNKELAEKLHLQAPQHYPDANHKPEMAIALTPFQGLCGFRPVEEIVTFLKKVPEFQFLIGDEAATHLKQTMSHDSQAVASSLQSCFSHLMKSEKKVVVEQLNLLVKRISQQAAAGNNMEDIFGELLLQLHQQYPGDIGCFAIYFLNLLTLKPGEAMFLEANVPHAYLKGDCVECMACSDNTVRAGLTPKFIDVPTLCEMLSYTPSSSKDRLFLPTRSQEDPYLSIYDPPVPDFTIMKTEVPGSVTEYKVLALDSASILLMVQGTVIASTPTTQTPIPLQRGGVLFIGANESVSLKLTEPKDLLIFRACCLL
Redox H2O2 prof: compounds producing H2O2 with reducing agent – biochemical, NIH compound library profiling, artefact control for MLSCN library redox annotation, primary screen. DTT-dependent redox cycling H2O2, phenol red/HRP absorbance; 100% = 100 µM peroxide control, 0% = buffer. activation, % at 10 µM. 200,000 tested, 0.03% active;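 active means activation of at least 50% relative to the plate's high and low controls in the primary single-dose screen; inactive means activation below 50%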;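 further: compound incubated with DTT at 0.8 mM final as the reducing agent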
PMI act satM6P: human PMI activators, high substrate, primary screen, biochemical, fluorescence intensity, near-saturating mannose 6-phosphate; Mannose-6-phosphate isomerase (Homo sapiens), P34949; coupled PMI enzyme assay, resazurin fluorescence, 20 min; stronger effect = higher value; 1 = untreated enzyme, 0 = substrate-free blank; activation factor at 20 µM; 190,000 tested, 0.34% active; AID 1216, 2008;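 active means activation factor of 2 or more at 20 µM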
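Test system: human PMI in coupled enzyme assay; Input: PMI at 15 ng/mL final; Medium: HEPES buffer, pH 7.4; Schedule: 20 min incubation at room temperature; Technique: resorufin fluorescence at Ex 544/Em 590 nm; Compound: 20 µM single dose; Probe or stimulus: Near-saturating mannose-6-phosphate, 1.0 mM.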
TbHK1 inh: Trypanosoma brucei hexokinase 1 inhibitors, primary screen, biochemical, G6PDH-coupled NADH absorbance, MLSCN library | hexokinase 1 [Trypanosoma brucei] | recombinant TbHK1, G6PDH-coupled NADH A340 | inhibition, % at 10 µM | 220,000 tested, 0.11% active;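 active means inhibition of 50% or more in the single-dose primary screen; inactive means inhibition below 50%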
DTT redox conf: redox cycling H2O2 generation, confirmed; 60 tested, 40% active; shares compounds with Redox H2O2 prof; EC50, µM; AID 1234; DTT-dependent redox cycling H2O2, phenol red-HRP absorbance;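 active means EC50 under a set limit for hydrogen peroxide production with the reducing agent DTT present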
p97 confirm: p97 ATPase inhibitors, retest, confirmation, biochemical | shares compounds with p97 ATPase inh | recombinant p97 ATPase, Kinase-Glo ATP luminescence | inhibition, % at 8 µM | 760 tested, 44% active | AID 1517, 2009;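 active means percent inhibition of p97 ATPase above a set limit, the primary screen's mean plus 3 SD, cut at about 15% in these data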;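 further: 0% = DMSO wells and 100% = wells lacking p97 protein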
The depositor's hits bear a star; nt = no result given.

SMILES	p97 ATPase inh	G6PDH counter	PMI activator	Redox H2O2 prof	PMI act satM6P	TbHK1 inh	DTT redox conf	others
COc1ccccc1C(=O)N/C(=C\c1ccc(Br)cc1)C(=O)NCCC(=O)O	16.3*	21.6	0.8	-0.3	0.9	-4.5	nt	p97 confirm=2.0
CC(=O)N(/N=C1\Sc2ccccc2C1=O)c1ccccc1C	18.4*	3.6	1	381.5*	1	-4.4	19.1*	p97 confirm=25.1*
C#CCOCCOCCOCCNc1nc(N2CCN(C(=O)[C@H](CCCCN)n3cc([C@@H](N)CC(C)C)nn3)CC2)nc(N2CCN(C(=O)[C@H](Cc3cc4ccccc4[nH]3)n3cc([C@@H](N)Cc4ccc(O)cc4)nn3)CC2)n1	20.6*	7.8	1.3	0.4	1.3	-1.5	nt	p97 confirm=16.5*
COc1cccc(Oc2cncnc2-c2ccc(OC)cc2O)c1	-5.4	3.2	1	59.7*	0.9	29.3	>50
N#C/C(=C/c1ccc(Br)o1)C(N)=O	3.0	4.3	1	0.9	0.9	-43.7	nt
O=C1C=C(NCCN2CCOCC2)C(=O)c2cnccc21	12.5	60.2*	0.7	176.0*	0.5	-2.5	>50
Fc1cccc(F)c1/C=N/NC(=S)Nc1cccnc1	-1.0	-2.8	1	-2.1	1.1	-15.6	nt
O=C(NN1C(=O)/C(=C/C=C/c2ccccc2)SC1=S)c1ccncc1	5.6	4.7	1.3	-0.4	1.3	-3.7	nt
COc1ccc(C2NCCc3c2[nH]c2ccccc32)cc1CSc1nc2ccccc2s1 (stereo not given)	11.0	11.4	1.3	-0.1	1.8	1.2	nt
CCOc1ccc(NC(=S)Nc2ccc3nsnc3c2)cc1	33.0*	53.9*	0.5	127.2*	0.8	18.8	>50	p97 confirm=29.5*
COC1=C(N)C(=O)c2nc(-c3nc(C(=O)O)c(C)c(-c4ccc(OC)c(OC)c4O)c3N)ccc2C1=O	4.2	55.8*	0.4	132.2*	0.4	-6.2	1.48*
Cc1ccc(NC2=C/C(=N\S(=O)(=O)c3cccs3)c3ccccc3C2=O)c(C)c1	9.0	52.5*	1	323.1*	0.5	2.8	18.4*
Cc1ccc(-c2nn(CCC(=O)O)cc2/C=C\C(=O)c2ccc(Br)cc2)cc1	-0.4	4.6	1	0.3	1	-8.2	nt
Cc1ccc(CSCC(=O)NN=C2CCN(C)CC2)cc1	-6.3	0.6	0.9	-0.3	0.7	-0.2	nt
COc1ccc(/C=C/C(=O)NCCSCc2ccco2)cc1	0.8	12.4	1	-0.2	0.9	0.1	nt
Cc1ccc(CSc2nnc3ccc(-c4ccncc4)nn23)cc1	0.2	-1.8	1.1	-1.7	1.1	-1.4	nt
Cc1ccc(-c2nnn3c2nc(Cl)c2ccccc23)cc1	16.7*	-2.3	1.5	-0.2	1.2	0.6	nt	p97 confirm=8.1
COc1ccc(NS(=O)(=O)c2cc(NC(=O)c3ccco3)ccc2N2CCCCC2)cc1	3.6	18.3	0.9	-0.3	0.9	1.7	nt
CC(C)(C)NC(=O)c1ccc2c(c1)CCO2	1.8	nt	nt	nt	nt	-7.2	nt
CCOC(=O)N1CCN(c2cc(NCCC(=O)O)c3c4c(onc24)-c2ccccc2C3=O)CC1	4.9	-6.5	0.8	141.1*	1	5.1	>50
CCOP(=O)(OCC)/C(C#N)=C/c1ccc([N+](=O)[O-])cc1	4.1	nt	nt	nt	nt	-14.2	nt
Cc1cc(C)c(S(=O)(=O)Nc2cc(SCC(=O)O)c(O)c3ccccc23)cc1C	7.2	34.9	1	119.5*	0.8	1.1	>50
CCCCc1n(CC(=O)c2ccc(Cl)cc2)c2ccccc2[n+]1C	-3.6	0.8	1.1	-0.2	1	-3.4	nt
O=C(COc1ncnc2cc([N+](=O)[O-])ccc12)NC(=O)NC1CCCCC1	0.4	1.1	1	-0.2	1	-11.1	nt
Oc1[nH]c(=S)sc1/C=C1\C(c2ccccc2)=Nc2ccccc21	22.7*	6.1	0.9	1.0	0.9	-5.7	nt	p97 confirm=53.2*
SMILES	p97 ATPase inh	G6PDH counter	PMI activator	Redox H2O2 prof	PMI act satM6P	TbHK1 inh	DTT redox conf	others
CCCC(C(=O)NC1CCCC1)N(CC1CCCO1)C(=O)c1snc(C(N)=O)c1N (stereo not given)	-0.9	8.8	1	0.1	1	-10.3	nt
N#C/C(=C\c1ccco1)C(=O)NCC1CCCO1 (stereo not given)	3.6	-3.0	0.9	-0.6	1	-31.7	nt
CC(NC(=O)COC(=O)c1ccc([N+](=O)[O-])s1)c1ccccc1 (stereo not given)	5.9	15.0	0.9	113.7*	0.9	-3.8	>50
CC(=O)C(C(C)=O)C1(O)C(=O)c2ccccc2C1=O	7.5	6.2	0.9	87.9*	0.6	3.5	>50
COc1cc(/C=C2\CC/C(=C\c3cc(OC)c(OC)c(OC)c3)C2=O)cc(OC)c1OC	0.2	1.7	1	4.3	0.9	-4.0	nt
C/C(=N/Nc1ccc(C(=O)O)cc1)c1ccc(O)c(O)c1O	3.4	24.8	0.7	104.7*	1.2	2.7	>50
CC(=O)C1=C(C)OC2(O)c3ccccc3C(=O)C12O (stereo not given)	20.0*	nt	nt	nt	nt	-7.6	nt	p97 confirm=7.7
O=C(NN=C1CCCC1)c1n[nH]c2c1CCCC2	-4.9	3.5	1	68.0*	1	6.5	>50
CCCN1CCC(=NNC(=O)c2ccc(Br)o2)CC1	-3.8	4.6	1.1	2.0	1	-0.4	nt
O=C1C(=O)c2ccc(-c3ccccc3)cc2-c2ccccc21	13.3	54.1*	1.2	315.0*	0.9	-6.8	0.91*
O=C(NCC(O)CO)c1ccc2[nH]c3ccccc3c2c1 (stereo not given)	9.4	5.6	1	1.3	1	-4.1	nt
Oc1ccc(-c2onc(C(F)(F)F)c2-c2cscn2)c(O)c1	-6.8	-2.4	0.9	429.9*	0.9	-5.1	>50
CC1(C)CC(=O)C=C(N2CCNCC2)C1	4.3	4.4	1	72.9*	1	4.4	>50
